# Key:
# RAW264.7 [1] = experiment: Antiinflammatory activity against LPS-stimulated mouse RAW264.7 cells assessed as inhibition of NO production after 18 hrs by Griess method; format: functional, cell-based; details: RAW264.7, 18 h
# In short: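 RAW 264.7 murine macrophages were seeded at 2 × 10^5 cells/well in RPMI 1640 with 10% FBS at 37 °C under 5% CO2 and preincubated for 24 h. Cells were then exposed for 18 h to serial dilutions (top concentration 25 μM; DMSO solutions diluted in medium) plus 1 μg/mL LPS. Supernatants were mixed with Griess reagents A and B in triplicate and read at 570 nm after 5 min.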
# RAW264.7 [2] = experiment: Cytotoxicity against mouse RAW264.7 cells at 50 uM by MTT assay; format: cell-based; details: raw264.7, 50 µM
# HL-60 = experiment: Cytotoxicity against human HL60 cells by MTT assay; format: functional, cell-based
# Artemia salina [3] = experiment: Toxicity in brine shrimp larva assessed as corrected mortality at 100 ppm after 24 hrs by microscopic analysis relative to control; format: functional
# In short: (§1)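 Artemia salina larvae tested by a microwell method. Corrected mortality was derived from treatment-group mortality (Mt) against vehicle-control-group mortality (Mc).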
# Artemia salina [4] = experiment: Toxicity in brine shrimp larva assessed as corrected mortality at 10 ppm after 24 hrs by microscopic analysis relative to control; format: functional; in short: as §1
# Artemia salina [5] = experiment: Toxicity in brine shrimp larva assessed as corrected mortality at 50 ppm after 24 hrs by microscopic analysis relative to control; format: functional; in short: as §1
Structure (SMILES),IC50 (RAW264.7 [1]) [µM],Activity (RAW264.7 [2]),IC50 (HL-60) [µM],mortality at 100 ppm (Artemia salina [3]) [%],mortality at 10 ppm (Artemia salina [4]) [%],mortality at 50 ppm (Artemia salina [5]) [%]
C=C1[C@@H]([C@@]2(C)C=CC(=O)C(C)(C)[C@@H]2CC(=O)OC)[C@@H](OC(C)=O)[C@H](OC(C)=O)[C@@]2(C)[C@H](C3=CC(O)OC3=O)C[C@H]3O[C@]132 (some centres not stated),> 20,Non-toxic,< 10,< 50,,
C=C1[C@@H]([C@@]2(C)[C@H](OC(C)=O)CC(=O)C(C)(C)[C@@H]2CC(=O)OC)[C@@H](OC(C)=O)[C@H](OC(=O)C(C)C)[C@@]2(C)[C@H](c3ccoc3)C[C@H]3O[C@]132,> 20,Non-toxic,< 10,81.7,60.8,61.8
C=C1[C@@H]([C@@]2(C)C=CC(=O)C(C)(C)[C@@H]2CC(=O)OC)[C@@H](OC(C)=O)[C@H](OC(=O)C(C)C)[C@@]2(C)[C@H](c3ccoc3)C[C@H]3O[C@]132,> 20,Non-toxic,< 10,,,
C=C1[C@@H]([C@@]2(C)C=CC(=O)C(C)(C)[C@@H]2CC(=O)OC)[C@@H](OC(C)=O)[C@H](OC(=O)C(C)CC)[C@@]2(C)[C@H](c3ccoc3)C[C@H]3O[C@]132 (some centres not stated),> 20,Non-toxic,< 10,,,
CCC(=O)O[C@@H]1C[C@H](OC(C)=O)[C@@]2(C)[C@@H]([C@@H](O)[C@@H](OC(C)=O)[C@@]3(C)C4=CC[C@@H](c5ccoc5)[C@]4(C)CC[C@@H]32)C1(C)C,> 20,Non-toxic,< 10,,,
C/C=C(\C)C(=O)O[C@H]1C[C@@H](OC(=O)CC)[C@@]2(C(=O)OC)CO[C@H]3[C@H]4O[C@]5(C)[C@H]6C[C@H](OC7OC=C[C@@]76O)[C@]5(O)[C@@]4(C)C4[C@]1(CO[C@]4(O)C(=O)OC)[C@@H]32 (some centres not stated),> 20,Non-toxic,< 10,,,
C/C=C(\C)C(=O)O[C@H]1C[C@@H](OC(=O)CC)[C@@]2(C(=O)OC)CO[C@H]3[C@@H](O)[C@@](C)(C45OC4(C)C4C[C@H]5O[C@@H]5OC=CC45O)C4[C@]1(CO[C@]4(O)C(=O)OC)[C@@H]32 (some centres not stated),> 20,Non-toxic,< 10,,,
CO[C@H]1O[C@@H]([C@@H]2OC2(C)C)C[C@H]1[C@@H]1CC=C2[C@]3(C)[C@H](O)C[C@H]4C(C)(C)C(=O)C=C[C@]4(C)[C@H]3CC[C@]21C,17.4,Non-toxic,< 10,,,
CO[C@@H]1O[C@@H]([C@@H]2OC2(C)C)C[C@H]1[C@@H]1CCC2[C@]3(C)[C@H](O)C[C@H]4C(C)(C)C(=O)C=C[C@]4(C)[C@H]3CC[C@]21C (some centres not stated),> 20,Non-toxic,< 10,,,
CC(=O)O[C@@H]1C[C@H]2C(C)(C)C(=O)C=C[C@]2(C)[C@H]2CC[C@]3(C)C(=CC[C@H]3[C@H]3COC(C)(C)[C@@H](O)[C@H](O)C3)[C@@]21C,> 20,Non-toxic,< 10,69.8,0,6.7
CC(=O)O[C@H]1C[C@@H]2[C@@]3(C)C=CC(=O)C(C)(C)[C@@H]3C[C@@H](O)[C@@]2(C)C2=CC[C@@H](c3ccoc3)[C@@]21C,11.9,Non-toxic,< 10,85,20.6,83.5
CCC(=O)O[C@@H]1C[C@H](OC(C)=O)[C@@]2(C)[C@H]3[C@@H](OC[C@]13C)[C@@H](O)[C@@]1(C)C3=CC[C@@H](c4ccoc4)[C@]3(C)CC[C@@H]12,18.5,Non-toxic,< 10,75.6,0,36.3
C=C1[C@@H]([C@@]2(C)C=CC(=O)C(C)(C)[C@@H]2CC(=O)OC)[C@@H](OC(C)=O)[C@H](OC(C)=O)[C@@]2(C)[C@H](c3ccoc3)C[C@H]3O[C@]132,> 20,Non-toxic,< 10,< 50,,
C[C@@H](C[C@@H](O)[C@H](O)C(C)(C)O)[C@@H]1CC[C@]2(C)C3=CC[C@H]4C(C)(C)[C@@H](O)CC[C@]4(C)[C@H]3CC[C@@]12C,> 20,Non-toxic,< 10,,,
C/C=C(\C)C(=O)O[C@H]1C[C@@H](OC(C)=O)[C@@]2(C(=O)OC)CO[C@H]3[C@@H](O)[C@@](C)([C@]45O[C@@]4(C)[C@@H]4C[C@H]5O[C@@H]5OC=C[C@@]54O)[C@H]4[C@]1(CO[C@]4(O)C(=O)OC)[C@@H]32 [AZADIRACHTIN A],> 20,Non-toxic,< 10,81.7,12.5,59.6
C[C@@H](C[C@@H](O)[C@@H]1OC1(C)C)[C@@H]1CC[C@]2(C)C3=CC[C@H]4C(C)(C)[C@@H](O)CC[C@]4(C)[C@H]3CC[C@@]12C [DIHYDRONILOTICIN],> 20,Non-toxic,< 10,,,
CC(=O)O[C@H]1C[C@@H]2[C@@]3(C)CCC(=O)C(C)(C)[C@@H]3C[C@@H](O)[C@@]2(C)C2=CC[C@@H](c3ccoc3)[C@@]21C [MZIKONONE],> 20,Non-toxic,< 10,76.4,0,36.9
CC(=O)O[C@@H]1[C@H](O)[C@H]2C(C)(C)C(=O)C=C[C@]2(C)[C@H]2CC[C@]3(C)C(=CC[C@H]3c3ccoc3)[C@]12C [NIMONOL],> 20,Non-toxic,< 10,,,
C=C1C2=CC[C@H](c3ccoc3)[C@]2(C)[C@@H](OC(C)=O)[C@H](OC(C)=O)[C@@H]1[C@@]1(C)C=CC(=O)C(C)(C)[C@@H]1CC(=O)OC [TURRAFLORIN A],15.4,Non-toxic,< 10,< 50,,
C=C1[C@@H]([C@@]2(C)C=CC(=O)C(C)(C)[C@@H]2CC(=O)OC)[C@@H](OC(C)=O)[C@H](OC(=O)C(C)C)[C@@]2(C)[C@H](C(=O)O)C[C@H]3O[C@]132 [TURRAPUBESIC ACID B],> 20,Non-toxic,< 10,,,
C=C1[C@@H]([C@@]2(C)C=CC(=O)C(C)(C)[C@@H]2CC(=O)OC)[C@@H](OC(C)=O)[C@H](OC(=O)Cc2ccccc2)[C@@]2(C)[C@H](C3=CC(=O)OC3O)C[C@H]3O[C@]132 (some centres not stated) [TURRAPUBESIN E],> 20,Non-toxic,< 10,< 50,,
C=C1[C@@H]([C@@]2(C)[C@H](OC(C)=O)CC(=O)C(C)(C)[C@@H]2CC(=O)OC)[C@@H](OC(C)=O)[C@H](OC(C)=O)[C@@]2(C)[C@H](c3ccoc3)C[C@H]3O[C@]132 [TURRAPUBIN A],> 20,Non-toxic,< 10,54.7,0,0.8
C=C1[C@@H]2[C@@H](O[C@H]3CC(=O)C(C)(C)[C@H](CC(=O)OC)[C@]32C)[C@H](OC(C)=O)[C@@]2(C)[C@H](c3ccoc3)C[C@H]3O[C@]132 [TURRAPUBIN D],> 20,Non-toxic,< 10,,,
C=C1[C@@H]([C@@]2(C)C=CC(=O)C(C)(C)[C@@H]2CC(=O)OC)[C@@H](OC(C)=O)[C@H](O)[C@@]2(C)[C@H](c3ccoc3)C[C@H]3O[C@]132 [TURRAPUBIN E],> 20,Non-toxic,< 10,< 50,,
C=C1[C@@H]([C@@]2(C)C=CC(=O)C(C)(C)[C@@H]2CC(=O)OC)[C@@H](OC(C)=O)[C@H](OC(=O)C(C)C)[C@@]2(C)[C@H](C3=CC(O)OC3=O)C[C@H]3O[C@]132 (some centres not stated) [TURRAPUBIN H],> 20,Non-toxic,< 10,< 50,,

# — ChEMBL document CHEMBL2384971, “Bioactive limonoid and triterpenoid constituents of Turraea pubescens” (J Nat Prod, 2013)
